Results as given in ChEMBL document CHEMBL5705888, “Substrate specificity and inhibitors of LRRK2, a protein kinase mutated in Parkinson's disease” (Biochem J, 2009).

Tests used:
[1] = target: T1, Dual specificity tyrosine-phosphorylation-regulated kinase 3 (Homo sapiens) (UniProt O43781); assay: Inhibition of DYRK3 (unknown origin) at 1 uM incubated for 30 mins in presence of [gamma-33P]ATP by multidrop micro reagent based assay relative to control; values are per cent of control
T1 sequence (whole entry): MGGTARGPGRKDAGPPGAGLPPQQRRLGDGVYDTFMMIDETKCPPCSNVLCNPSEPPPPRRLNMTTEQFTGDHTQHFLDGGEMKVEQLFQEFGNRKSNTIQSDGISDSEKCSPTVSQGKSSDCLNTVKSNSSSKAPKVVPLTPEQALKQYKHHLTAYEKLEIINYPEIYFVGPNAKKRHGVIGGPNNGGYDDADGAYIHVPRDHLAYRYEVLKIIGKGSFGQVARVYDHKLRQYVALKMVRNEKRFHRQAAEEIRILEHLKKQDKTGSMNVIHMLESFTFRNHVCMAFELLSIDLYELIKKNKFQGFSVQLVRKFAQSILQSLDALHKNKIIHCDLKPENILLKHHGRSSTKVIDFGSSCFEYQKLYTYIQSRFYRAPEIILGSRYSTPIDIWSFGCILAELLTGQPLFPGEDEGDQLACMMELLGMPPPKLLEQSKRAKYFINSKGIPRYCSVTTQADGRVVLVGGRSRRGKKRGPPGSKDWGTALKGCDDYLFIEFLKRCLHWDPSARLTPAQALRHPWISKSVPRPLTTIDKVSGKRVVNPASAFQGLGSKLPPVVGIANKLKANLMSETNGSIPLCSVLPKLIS

[2] = target: MAP kinase-interacting serine/threonine-protein kinase 1 (Homo sapiens) (UniProt Q9BUB5); assay: Inhibition of MNK1 (unknown origin) at 1 uM incubated for 30 mins in presence of [gamma-33P]ATP by multidrop micro reagent based assay relative to control; values are per cent of control
[3] = target: Receptor tyrosine-protein kinase erbB-4 (Homo sapiens) (UniProt Q15303); assay: Inhibition of HER4 (unknown origin) at 1 uM incubated for 30 mins in presence of [gamma-33P]ATP by multidrop micro reagent based assay relative to control; values are per cent of control
[4] = target: T2, NUAK family SNF1-like kinase 1 (Homo sapiens) (UniProt O60285); assay: Inhibition of NUAK1 (unknown origin) at 1 uM incubated for 30 mins in presence of [gamma-33P]ATP by multidrop micro reagent based assay relative to control
T2 sequence (whole entry): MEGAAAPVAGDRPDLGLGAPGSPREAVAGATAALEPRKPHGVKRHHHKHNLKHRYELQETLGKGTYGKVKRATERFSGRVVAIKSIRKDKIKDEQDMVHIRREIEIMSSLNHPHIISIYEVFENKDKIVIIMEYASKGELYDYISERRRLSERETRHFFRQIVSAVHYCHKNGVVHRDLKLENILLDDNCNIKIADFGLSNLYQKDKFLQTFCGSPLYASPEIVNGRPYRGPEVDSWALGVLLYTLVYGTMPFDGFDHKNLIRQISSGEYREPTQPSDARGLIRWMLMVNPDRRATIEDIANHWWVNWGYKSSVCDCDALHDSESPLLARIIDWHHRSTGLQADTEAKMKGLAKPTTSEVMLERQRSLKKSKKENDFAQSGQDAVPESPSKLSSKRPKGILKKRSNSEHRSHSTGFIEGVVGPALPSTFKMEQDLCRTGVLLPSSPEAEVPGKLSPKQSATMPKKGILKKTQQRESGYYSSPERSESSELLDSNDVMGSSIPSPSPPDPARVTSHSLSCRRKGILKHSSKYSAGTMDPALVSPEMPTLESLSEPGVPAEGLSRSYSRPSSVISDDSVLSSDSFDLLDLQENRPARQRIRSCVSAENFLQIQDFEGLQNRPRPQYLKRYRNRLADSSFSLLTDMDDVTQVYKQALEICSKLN
How it was run: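 Single-concentration screen across a panel of 85 protein kinases. Activity is expressed as a percentage of control incubations run without inhibitor.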

[5] = target: SRSF protein kinase 1 (Homo sapiens) (UniProt Q96SB4); assay: Inhibition of SRPK1 (unknown origin) at 1 uM incubated for 30 mins in presence of [gamma-33P]ATP by multidrop micro reagent based assay relative to control; values are per cent of control
[6] = target: Casein kinase 2 (Homo sapiens) (UniProt P67870+P68400+P19784+Q8NEV1); assay: Inhibition of CK2 (unknown origin) at 1 uM incubated for 30 mins in presence of [gamma-33P]ATP by multidrop micro reagent based assay relative to control; values are per cent of control
[7] = target: T3, Mitogen-activated protein kinase kinase kinase kinase 2 (Homo sapiens) (UniProt Q12851); assay: Inhibition of GCK (unknown origin) at 10 uM incubated for 30 mins in presence of [gamma-33P]ATP by multidrop micro reagent based assay relative to control; values are per cent of control
T3 sequence (whole entry): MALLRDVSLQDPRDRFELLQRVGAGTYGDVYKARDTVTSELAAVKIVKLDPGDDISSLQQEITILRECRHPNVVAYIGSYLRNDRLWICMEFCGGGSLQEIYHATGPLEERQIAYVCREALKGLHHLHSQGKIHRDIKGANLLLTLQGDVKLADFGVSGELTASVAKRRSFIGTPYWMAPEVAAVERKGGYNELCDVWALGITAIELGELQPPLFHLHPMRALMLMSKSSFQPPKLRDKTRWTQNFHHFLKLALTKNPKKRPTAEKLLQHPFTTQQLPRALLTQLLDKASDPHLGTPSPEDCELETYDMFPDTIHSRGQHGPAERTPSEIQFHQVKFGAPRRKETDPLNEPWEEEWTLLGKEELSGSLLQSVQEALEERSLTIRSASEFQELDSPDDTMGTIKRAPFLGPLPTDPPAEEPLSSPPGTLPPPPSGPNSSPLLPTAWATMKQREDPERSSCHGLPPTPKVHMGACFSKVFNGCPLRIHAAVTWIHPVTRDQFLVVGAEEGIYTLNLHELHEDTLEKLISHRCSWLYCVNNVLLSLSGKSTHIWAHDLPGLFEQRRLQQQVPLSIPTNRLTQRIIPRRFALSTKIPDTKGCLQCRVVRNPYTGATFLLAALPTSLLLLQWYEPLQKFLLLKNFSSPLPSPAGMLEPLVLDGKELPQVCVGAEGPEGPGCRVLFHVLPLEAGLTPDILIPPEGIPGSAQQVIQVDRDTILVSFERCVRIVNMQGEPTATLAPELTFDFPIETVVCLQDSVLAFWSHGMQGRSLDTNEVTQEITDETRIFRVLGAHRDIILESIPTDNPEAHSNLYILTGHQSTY

[8] = target: MAP kinase-interacting serine/threonine-protein kinase 2 (Homo sapiens) (UniProt Q9HBH9); assay: Inhibition of MNK2 (unknown origin) at 10 uM incubated for 30 mins in presence of [gamma-33P]ATP by multidrop micro reagent based assay relative to control; values are per cent of control
MAP kinase-interacting serine/threonine-protein kinase 2 (Homo sapiens), sequence (Q9HBH9 whole entry, looked up): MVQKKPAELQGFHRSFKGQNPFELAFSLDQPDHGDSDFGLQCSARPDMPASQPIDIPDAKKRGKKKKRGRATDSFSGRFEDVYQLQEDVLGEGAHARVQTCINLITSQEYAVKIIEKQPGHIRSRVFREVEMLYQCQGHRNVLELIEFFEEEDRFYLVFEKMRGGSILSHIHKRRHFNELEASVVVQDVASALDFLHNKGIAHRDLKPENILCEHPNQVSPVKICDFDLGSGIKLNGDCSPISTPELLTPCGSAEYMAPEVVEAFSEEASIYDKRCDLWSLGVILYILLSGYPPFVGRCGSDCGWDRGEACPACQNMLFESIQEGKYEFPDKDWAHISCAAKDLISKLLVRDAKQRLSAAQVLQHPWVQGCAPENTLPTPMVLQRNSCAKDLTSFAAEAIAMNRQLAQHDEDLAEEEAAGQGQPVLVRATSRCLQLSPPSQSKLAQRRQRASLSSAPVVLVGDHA

Receptor tyrosine-protein kinase erbB-4 (Homo sapiens), sequence (Q15303 whole entry): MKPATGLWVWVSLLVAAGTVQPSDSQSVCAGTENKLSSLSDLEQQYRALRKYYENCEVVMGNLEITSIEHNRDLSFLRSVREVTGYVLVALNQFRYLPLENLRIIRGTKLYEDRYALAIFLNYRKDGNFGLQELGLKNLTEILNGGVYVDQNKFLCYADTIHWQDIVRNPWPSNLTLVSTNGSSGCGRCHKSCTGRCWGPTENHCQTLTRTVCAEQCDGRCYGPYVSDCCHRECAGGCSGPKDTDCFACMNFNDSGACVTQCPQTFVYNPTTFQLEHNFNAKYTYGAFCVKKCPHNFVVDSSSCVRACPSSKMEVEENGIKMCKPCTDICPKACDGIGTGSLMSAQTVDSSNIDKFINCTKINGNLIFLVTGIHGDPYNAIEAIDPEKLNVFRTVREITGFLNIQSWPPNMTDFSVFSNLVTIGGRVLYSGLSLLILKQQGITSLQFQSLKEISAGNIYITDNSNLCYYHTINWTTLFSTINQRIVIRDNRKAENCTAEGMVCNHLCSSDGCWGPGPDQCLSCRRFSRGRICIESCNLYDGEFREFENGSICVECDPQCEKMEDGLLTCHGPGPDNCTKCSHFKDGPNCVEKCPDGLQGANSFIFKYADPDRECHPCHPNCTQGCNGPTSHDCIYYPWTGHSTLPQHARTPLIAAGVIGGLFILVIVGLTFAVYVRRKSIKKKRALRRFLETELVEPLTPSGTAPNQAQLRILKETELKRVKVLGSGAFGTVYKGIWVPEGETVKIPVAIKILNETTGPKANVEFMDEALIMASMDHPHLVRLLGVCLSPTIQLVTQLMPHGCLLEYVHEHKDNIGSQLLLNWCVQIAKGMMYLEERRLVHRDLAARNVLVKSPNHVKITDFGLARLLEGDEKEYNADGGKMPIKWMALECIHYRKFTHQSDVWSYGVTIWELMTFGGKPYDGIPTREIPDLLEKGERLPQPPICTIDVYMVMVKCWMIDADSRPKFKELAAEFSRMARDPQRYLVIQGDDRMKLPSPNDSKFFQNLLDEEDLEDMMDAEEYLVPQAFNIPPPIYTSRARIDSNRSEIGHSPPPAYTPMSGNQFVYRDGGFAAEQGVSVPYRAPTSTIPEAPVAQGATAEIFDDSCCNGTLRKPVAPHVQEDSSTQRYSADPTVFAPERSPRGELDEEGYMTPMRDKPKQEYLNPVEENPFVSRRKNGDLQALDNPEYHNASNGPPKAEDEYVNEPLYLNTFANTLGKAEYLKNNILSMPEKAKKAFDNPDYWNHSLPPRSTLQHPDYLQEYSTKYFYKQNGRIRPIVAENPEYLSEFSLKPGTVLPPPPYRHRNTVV
MAP kinase-interacting serine/threonine-protein kinase 1 (Homo sapiens), sequence (Q9BUB5 whole entry, looked up): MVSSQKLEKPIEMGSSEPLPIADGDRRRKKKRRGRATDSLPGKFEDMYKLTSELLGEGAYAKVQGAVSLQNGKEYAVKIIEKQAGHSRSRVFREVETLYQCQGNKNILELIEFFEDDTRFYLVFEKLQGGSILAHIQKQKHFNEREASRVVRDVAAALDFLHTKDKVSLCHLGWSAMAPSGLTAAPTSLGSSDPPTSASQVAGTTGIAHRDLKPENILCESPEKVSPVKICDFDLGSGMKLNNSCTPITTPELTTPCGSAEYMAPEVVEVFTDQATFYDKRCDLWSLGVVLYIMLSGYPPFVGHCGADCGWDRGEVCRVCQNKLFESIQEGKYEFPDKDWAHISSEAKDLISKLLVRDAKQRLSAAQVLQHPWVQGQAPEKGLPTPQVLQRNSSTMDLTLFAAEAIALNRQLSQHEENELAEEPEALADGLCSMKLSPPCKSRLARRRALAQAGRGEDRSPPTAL
SRSF protein kinase 1 (Homo sapiens), sequence (Q96SB4 whole entry): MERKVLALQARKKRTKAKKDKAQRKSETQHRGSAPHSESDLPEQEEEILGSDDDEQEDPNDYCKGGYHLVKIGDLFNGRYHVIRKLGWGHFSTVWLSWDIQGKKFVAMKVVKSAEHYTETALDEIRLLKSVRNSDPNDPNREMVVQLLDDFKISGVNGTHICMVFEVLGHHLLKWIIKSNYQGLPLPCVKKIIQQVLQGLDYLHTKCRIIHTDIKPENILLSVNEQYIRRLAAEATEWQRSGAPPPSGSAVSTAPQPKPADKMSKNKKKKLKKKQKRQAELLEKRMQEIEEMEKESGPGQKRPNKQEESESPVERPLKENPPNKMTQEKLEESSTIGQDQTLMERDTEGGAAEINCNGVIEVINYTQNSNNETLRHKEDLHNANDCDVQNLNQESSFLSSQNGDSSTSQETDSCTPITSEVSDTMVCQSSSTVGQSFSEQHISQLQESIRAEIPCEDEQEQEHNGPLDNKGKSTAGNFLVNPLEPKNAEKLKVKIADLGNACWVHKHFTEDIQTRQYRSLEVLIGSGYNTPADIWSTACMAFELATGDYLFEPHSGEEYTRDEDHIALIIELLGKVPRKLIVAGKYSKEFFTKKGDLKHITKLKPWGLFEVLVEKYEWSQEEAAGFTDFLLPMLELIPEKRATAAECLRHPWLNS

Row | SMILES | residual activity [1] | residual activity [2] | residual activity [3] | inhibition [4] | residual activity [5] | residual activity [6] | residual activity [7] | residual activity [8]
1 | CCn1c(-c2nonc2N)nc2cnc(Oc3cccc(NC(=O)c4ccc(OCCN5CCOCC5)cc4)c3)cc21 [GSK-269962A] | 77% |  |  |  |  |  |  | 
2 | Cc1cncc2cccc(S(=O)(=O)N3CCCNC[C@@H]3C)c12 |  | 50% | 107% | 51% | 125% | 84% |  | 
3 | O=S(=O)(c1cccc2cnccc12)N1CCCNCC1 [FASUDIL] |  |  |  |  |  |  | 55% | 27%
4 | C[C@@H](N)[C@H]1CC[C@H](C(=O)Nc2ccncc2)CC1 |  |  |  |  |  |  | 89% | 44%
5 | CC1=C(C(=O)Nc2cc3cn[nH]c3cc2F)C(c2ccc(C(F)(F)F)cc2)CC(=O)N1 (stereo unspecified) | 94% | 91% | 50% | 51% | 71% | 82% |  | 
